Results as given in ChEMBL document CHEMBL1268941, “Bromophenols as Candida albicans isocitrate lyase inhibitors” (Bioorg Med Chem Lett, 2010).
pIC50: −log10 of the molar value. ≈ marks a conversion by molar mass, not a printed value.

Columns and labels:
Staphylococcus aureus = assay: Antimicrobial activity against Staphylococcus aureus ATCC 6538p after 24 hrs by broth dilution method; format: functional
In short: (§1)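 Test bacteria grown overnight at 37 °C in LB broth, centrifuged and washed twice in sterile distilled water. Compound stocks made in DMSO and diluted in broth. Each microtiter well received 10 µl of broth holding about 10⁵ cfu/ml of bacteria. Plates incubated 24 h at 37 °C. Read-out was the MIC.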

Micrococcus luteus = assay: Antimicrobial activity against Micrococcus luteus IFO 12708 after 24 hrs by broth dilution method; format: functional; details: IFO 12708, 24 h; in short: as §1
Proteus vulgaris = assay: Antimicrobial activity against Proteus vulgaris ATCC 3851 after 24 hrs by broth dilution method; format: functional; details: ATCC 3851, 24 h; in short: as §1
Isocitrate lyase = Isocitrate lyase (Candida albicans, UniProt Q9P8Q7); assay: Inhibition of Candida albicans ATCC 10231 isocitrate lyase
Chain of Isocitrate lyase (Q9P8Q7 whole entry): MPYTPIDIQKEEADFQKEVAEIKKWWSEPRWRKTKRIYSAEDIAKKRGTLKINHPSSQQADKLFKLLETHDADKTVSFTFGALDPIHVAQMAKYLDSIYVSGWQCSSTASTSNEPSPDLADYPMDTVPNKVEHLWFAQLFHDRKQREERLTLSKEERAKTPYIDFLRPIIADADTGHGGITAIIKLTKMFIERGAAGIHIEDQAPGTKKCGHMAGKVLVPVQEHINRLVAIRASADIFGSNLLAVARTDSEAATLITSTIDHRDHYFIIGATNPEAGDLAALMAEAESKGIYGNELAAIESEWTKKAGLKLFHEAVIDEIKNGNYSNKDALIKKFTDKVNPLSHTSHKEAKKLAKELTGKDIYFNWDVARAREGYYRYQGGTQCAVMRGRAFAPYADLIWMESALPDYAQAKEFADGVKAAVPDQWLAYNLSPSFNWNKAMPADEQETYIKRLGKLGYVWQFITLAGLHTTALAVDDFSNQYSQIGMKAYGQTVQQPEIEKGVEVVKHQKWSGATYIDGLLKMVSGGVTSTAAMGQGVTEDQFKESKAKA

Trichophyton rubrum = assay: Antimicrobial activity against Trichophyton rubrum IFO 9185 after 48 to 72 hrs by broth dilution method; format: functional
In short: (§2)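 For C. albicans, cells were grown 48 h at 28 °C in YPD broth (1% yeast extract, 2% peptone, 2% dextrose), centrifuged and washed twice in sterile distilled water. A. fumigatus, T. rubrum and T. mentagrophytes were grown on potato dextrose agar for 2 weeks at 28 °C. Compound stocks made in DMSO. Microtiter plates incubated 48–72 h at 28 °C. Read-out was the MIC.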

Bacillus subtilis = assay: Antimicrobial activity against Bacillus subtilis ATCC 6633 after 24 hrs by broth dilution method; format: functional; details: ATCC 6633, 24 h; in short: as §1
Aspergillus fumigatus = assay: Antimicrobial activity against Aspergillus fumigatus HIC 6094 after 48 to 72 hrs by broth dilution method; format: functional; in short: as §2
Candida albicans = assay: Antimicrobial activity against Candida albicans ATCC 10231 after 48 to 72 hrs by broth dilution method; format: functional; in short: as §2
Salmonella typhimurium = assay: Antimicrobial activity against Salmonella Typhimurium ATCC 14028 after 24 hrs by broth dilution method; format: functional, Salmonella enterica subsp. enterica serovar Typhimurium; details: Salmonella enterica, ATCC 14028, 24 h; in short: as §1
[1] = tested on: Trichophyton mentagrophytes; assay: Antimicrobial activity against Trichophyton mentagrophytes IFO 40996 after 48 to 72 hrs by broth dilution method; format: functional; in short: as §2

MIC (Staphylococcus aureus)	MIC (Micrococcus luteus)	MIC (Proteus vulgaris)	pIC50 (Isocitrate lyase)	MIC (Trichophyton rubrum)	MIC (Bacillus subtilis)	MIC (Aspergillus fumigatus)	MIC (Candida albicans)	MIC (Salmonella typhimurium)	MIC [1]	SMILES
> 100 mg/L	> 100 mg/L	> 100 mg/L	4.65	> 100 mg/L	> 100 mg/L	> 100 mg/L	> 100 mg/L	> 100 mg/L	> 100 mg/L	O=C(c1ccc(O)c(O)c1)c1ccc(O)c(O)c1
50 mg/L (≈ 203 µM)	100 mg/L (≈ 406 µM)	100 mg/L (≈ 406 µM)	4.23	> 100 mg/L	100 mg/L (≈ 406 µM)	> 100 mg/L	> 100 mg/L	100 mg/L (≈ 406 µM)	100 mg/L (≈ 406 µM)	Oc1ccc(CCc2ccc(O)c(O)c2)cc1O
100 mg/L (≈ 319 µM)	100 mg/L (≈ 319 µM)	> 100 mg/L	4.17	> 100 mg/L	> 100 mg/L	> 100 mg/L	> 100 mg/L	100 mg/L (≈ 319 µM)	> 100 mg/L	Oc1ccc(Oc2cc(O)c(O)cc2Br)cc1O
> 100 mg/L	> 100 mg/L	> 100 mg/L	4.81	> 100 mg/L	> 100 mg/L	> 100 mg/L	> 100 mg/L	> 100 mg/L	> 100 mg/L	Oc1cc(Br)c(COCc2cc(O)c(O)c(Br)c2Br)cc1O
50 mg/L (≈ 124 µM)	50 mg/L (≈ 124 µM)	50 mg/L (≈ 124 µM)	4.67	50 mg/L (≈ 124 µM)	50 mg/L (≈ 124 µM)	50 mg/L (≈ 124 µM)	50 mg/L (≈ 124 µM)	50 mg/L (≈ 124 µM)	100 mg/L (≈ 247 µM)	Oc1cc(Br)c(CCc2cc(O)c(O)cc2Br)cc1O
100 mg/L (≈ 207 µM)	100 mg/L (≈ 207 µM)	100 mg/L (≈ 207 µM)	4.83	> 100 mg/L	50 mg/L (≈ 104 µM)	> 100 mg/L	100 mg/L (≈ 207 µM)	100 mg/L (≈ 207 µM)	> 100 mg/L	Oc1cc(Br)c(CCc2cc(O)c(O)c(Br)c2Br)cc1O
100 mg/L (≈ 207 µM)	50 mg/L (≈ 104 µM)	100 mg/L (≈ 207 µM)	5.58	> 100 mg/L	50 mg/L (≈ 104 µM)	> 100 mg/L	100 mg/L (≈ 207 µM)	100 mg/L (≈ 207 µM)	> 100 mg/L	O=C(c1cc(O)c(O)c(Br)c1)c1cc(O)c(O)c(Br)c1Br
> 100 mg/L	> 100 mg/L	> 100 mg/L	< 3.42	> 100 mg/L	> 100 mg/L	> 100 mg/L	> 100 mg/L	> 100 mg/L	> 100 mg/L	Oc1ccc(COCc2ccc(O)c(O)c2)cc1O
> 100 mg/L	100 mg/L (≈ 248 µM)	> 100 mg/L	5.05	> 100 mg/L	100 mg/L (≈ 248 µM)	> 100 mg/L	> 100 mg/L	> 100 mg/L	> 100 mg/L	O=C(c1cc(O)c(O)c(Br)c1)c1cc(O)c(O)c(Br)c1
25 mg/L (≈ 64.1 µM)	12.5 mg/L (≈ 32 µM)	25 mg/L (≈ 64.1 µM)	4.34	> 100 mg/L	25 mg/L (≈ 64.1 µM)	> 100 mg/L	> 100 mg/L	25 mg/L (≈ 64.1 µM)	50 mg/L (≈ 128 µM)	Oc1cc(Br)c(Cc2cc(O)c(O)cc2Br)cc1O

More lines, now with the values behind:

SMILES	MIC (Staphylococcus aureus)	MIC (Micrococcus luteus)	MIC (Proteus vulgaris)	pIC50 (Isocitrate lyase)	MIC (Trichophyton rubrum)	MIC (Bacillus subtilis)	MIC (Aspergillus fumigatus)	MIC (Candida albicans)	MIC (Salmonella typhimurium)	MIC [1]
Oc1ccc(Oc2ccc(O)c(O)c2)cc1O	50 mg/L (≈ 213 µM)	100 mg/L (≈ 427 µM)	> 100 mg/L	< 4.00	> 100 mg/L	> 100 mg/L	> 100 mg/L	> 100 mg/L	100 mg/L (≈ 427 µM)	> 100 mg/L
Oc1cc(Br)c(Oc2cc(O)c(O)cc2Br)cc1O	100 mg/L (≈ 255 µM)	50 mg/L (≈ 128 µM)	100 mg/L (≈ 255 µM)	4.51	> 100 mg/L	100 mg/L (≈ 255 µM)	> 100 mg/L	> 100 mg/L	100 mg/L (≈ 255 µM)	> 100 mg/L
Oc1cc(Oc2cc(O)c(O)c(Br)c2Br)c(Br)c(Br)c1O	50 mg/L (≈ 90.9 µM)	50 mg/L (≈ 90.9 µM)	25 mg/L (≈ 45.5 µM)	4.93	12.5 mg/L (≈ 22.7 µM)	25 mg/L (≈ 45.5 µM)	25 mg/L (≈ 45.5 µM)	25 mg/L (≈ 45.5 µM)	50 mg/L (≈ 90.9 µM)	25 mg/L (≈ 45.5 µM)
C[C@@H]1[C@H](O)[C@@H](C)/C=C/C=C/C=C/C=C/C=C/C=C/C=C/[C@H](O[C@@H]2O[C@H](C)[C@@H](O)[C@H](N)[C@@H]2O)C[C@@H]2O[C@](O)(C[C@@H](O)C[C@@H](O)[C@H](O)CC[C@@H](O)C[C@@H](O)CC(=O)O[C@H]1C)C[C@H](O)[C@H]2C(=O)O [AMPHOTERICIN B]					3.12 mg/L (≈ 3.38 µM)		3.12 mg/L (≈ 3.38 µM)	6.25 mg/L (≈ 6.76 µM)		3.12 mg/L (≈ 3.38 µM)
Oc1cc(Cc2cc(O)c(O)c(Br)c2Br)c(Br)c(Br)c1O	25 mg/L (≈ 45.6 µM)	25 mg/L (≈ 45.6 µM)	50 mg/L (≈ 91.3 µM)	4.73	1.56 mg/L (≈ 2.85 µM)	25 mg/L (≈ 45.6 µM)	0.78 mg/L (≈ 1.42 µM)	1.56 mg/L (≈ 2.85 µM)	50 mg/L (≈ 91.3 µM)	1.56 mg/L (≈ 2.85 µM)
CC1(C)S[C@@H]2[C@H](NC(=O)[C@H](N)c3ccccc3)C(=O)N2[C@H]1C(=O)O [AMPICILLIN]	1.56 mg/L (≈ 4.46 µM)	3.12 mg/L (≈ 8.93 µM)	3.12 mg/L (≈ 8.93 µM)			1.56 mg/L (≈ 4.46 µM)			1.56 mg/L (≈ 4.46 µM)	
Oc1cc(COCc2cc(O)c(O)c(Br)c2Br)c(Br)c(Br)c1O	> 100 mg/L	> 100 mg/L	> 100 mg/L	4.55	> 100 mg/L	> 100 mg/L	> 100 mg/L	> 100 mg/L	> 100 mg/L	> 100 mg/L
